Test results: ChEMBL document CHEMBL1139521, “Synthetic iminosugar derivatives as new potential immunosuppressive agents” (J Med Chem, 2005)

Assays:
Format in all cases: functional
[1] = Inhibitory concentration against proliferation of mouse splenocytes was determined by measuring mitochondrial dehydrogenase activity using MTT assay
How it was run: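 Mouse splenocyte proliferation measured by a 72 h MTT assay, with mitochondrial dehydrogenase activity of surviving cells as read-out. Test agents were in acetate form. Cyclosporin A was included as a comparator. IC50 taken as the concentration giving 50% inhibition.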

Mus musculus [2] = species: Mus musculus; assay: Effect on level of IL-4 secretion in mice splenocytes following treatment with 25 uM compound done for 72 hr at 37 degree C
How it was run: (§1)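 Mouse spleen cells stimulated with concanavalin A in the presence of 25 µM test agent (acetate form) at 37 °C, 5% CO2 for 72 h. Cytokine levels (IL-4 or IFN-γ) in the culture supernatant measured by mouse ELISA kit. Reduction expressed relative to control. Means ± SEM of at least three independent experiments.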

Mus musculus [3] = species: Mus musculus; assay: Effect on level of IFN-gamma secretion splenocytes in mice following treatment with 25 uM compound done for 72 hr at 37 degree C; how it was run: as §1

Structure (SMILES)	IC50 [1] [µM]	Reduction (Mus musculus [2]) [%]	Reduction (Mus musculus [3]) [%]
OC[C@@H]1N[C@@H](CO)[C@H](O)C(O)[C@H]1O (stereo not given in full)	272	84.6	51.6
O=C(O)[C@H]1N[C@H](CO)[C@H](O)[C@H](O)[C@H]1O	340	30.8	31.2
O=C(O)[C@H]1N[C@@H](CO)[C@H](O)[C@H](O)[C@H]1O	346	92.3	24.2
OC[C@@H]1N[C@H](CO)[C@H](O)[C@@H](O)[C@H]1O	332	92.3	86.2
OC[C@H]1N[C@H](CO)[C@H](O)C(O)[C@H]1O (stereo not given in full)	519	69.2	75.89
